From ChEMBL document CHEMBL2202980, “Anti-viral activity of (-)- and (+)-usnic acids and their derivatives against influenza virus A(H1N1)2009” (Bioorg Med Chem Lett, 2012)

Legend:
[1] = Selectivity index, ratio of CTD50 for MDCK cells to ED50 for influenza virus A/California/07/09 (H1N1) pdm09; assay type: toxicity, cell-based; details: dog, read-out: Selectivity Index
[2] = Cytotoxicity against MDCK cells after 48 hrs by MTT assay; assay type: cell-based, Canis lupus familiaris; details: dog, read-out: CTD50
Procedure, shortened: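 MDCK monolayers were grown in MEM with 5% fetal calf serum and washed with serum-free MEM. They were exposed to serial twofold dilutions from 5 mg/ml DMSO stocks for 48 h at 37 °C. CTD50 was derived from this.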

Influenza A virus = test: Antiviral activity against Influenza virus A/California/07/09 (H1N1) pdm09 infected in MDCK cells after 48 hrs followed by incubated in chicken erythrocytes for 1 hr by hemagglutinination based end-point dilution method; assay type: functional, Influenza A virus (A/California/07/2009(H1N1)); details: read-out: ED50 (the source's name)
Procedure, shortened: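 MDCK cells were pretreated for 1 h at 37 °C with serial twofold compound dilutions in MEM containing 2 mM arginine, 2 mM glutamine and trypsin. They were then infected and cultured at 36 °C for 48 h. Supernatant was mixed with 1% chicken erythrocytes for 1 h at room temperature. Titer was read as the end-point dilution giving hemagglutination in 50% of wells. ED50 is the concentration halving virus production versus untreated control.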

RAW264.7 [3] = test: Antiinflammatory activity in mouse RAW264.7 cells assessed as inhibition of LPS-induced TNFalpha level; assay type: functional, cell-based
[4] = Selectivity index, ratio of cytotoxicity against human CEM cells to Antiviral activity against HIV1 RF; assay type: toxicity, cell-based, CCRF-CEM; details: read-out: Selectivity Index
RAW264.7 [5] = test: Antiinflammatory activity in mouse RAW264.7 cells assessed as inhibition of LPS-induced iNOS protein synthesis; assay type: functional, cell-based

Row | SMILES | selectivity ratio [1] | CC50 at 48 h [2] [µM] | EC50 (Influenza A virus; Influenza A virus, pdm09, MDCK) [µM] | EC50 (Influenza A virus) [µM] | IC50 (RAW264.7 [3]) [µM] | selectivity ratio [4] | IC50 (RAW264.7 [5]) [µM]
1 | CC(=O)c1c(O)c(C)c(O)c2c1OC1=Cc3c(c(C)nn3-c3ccccc3)C(=O)[C@@]12C | 12.4 | 769 | 62.2 |  |  |  | 
2 | CC(=O)c1c(O)c(C)c(O)c2c1OC1=Cc3c(c(C)nn3-c3ccccc3)C(=O)[C@]12C | 9 | 522 | 57.8 |  |  |  | 
3 | CC(=O)c1c(O)c(C)c(O)c2c1OC1=Cc3c(c(C)nn3-c3ccccc3)[C@@H](O)[C@@]12C | 13.2 | 78.9 | 6 |  |  |  | 
4 | CC(=O)c1c(O)c(C)c(O)c2c1OC1=Cc3c(c(C)nn3-c3ccccc3)[C@@H](O)[C@]12C | 6.8 | 71.8 | 10.5 |  |  |  | 
5 | CC(=O)c1c(O)c(C)c(O)c2c1OC1=CC(=O)/C(=C(/C)NCC(F)(F)C(F)F)C(=O)[C@@]12C | 19.4 | 31.1 | 1.6 |  |  |  | 
6 | CC(=O)c1c(O)c(C)c(O)c2c1OC1=CC(=O)/C(=C(/C)NCC(F)(F)C(F)F)C(=O)[C@]12C | 10.2 | 397 | 38.9 |  |  |  | 
7 | CC[N+](C)(CC)CCN/C(C)=C1\C(=O)C=C2Oc3c(C(C)=O)c(O)c(C)c(O)c3[C@@]2(C)C1=O | 21.9 | 121 | 5.5 |  |  |  | 
8 | CC[N+](C)(CC)CCN/C(C)=C1\C(=O)C=C2Oc3c(C(C)=O)c(O)c(C)c(O)c3[C@]2(C)C1=O | 2.7 | 34.2 | 12.5 |  |  |  | 
9 | CC(=O)c1c(O)c(C)c(O)c2c1OC1=CC(=O)/C(=C(/C)NCC(=O)O)C(=O)[C@@]12C | 6 | 67.3 |  | 11.2 |  |  | 
10 | CC(=O)c1c(O)c(C)c(O)c2c1OC1=CC(=O)/C(=C(/C)NCC(=O)O)C(=O)[C@]12C | 18.4 | 197 |  | 10.7 |  |  | 
11 | CC(=O)c1c(O)c(C)c(O)c2c1OC1=CC(=O)/C(=C(/C)NCCC(=O)O)C(=O)[C@@]12C | 23.5 | 162 | 6.9 |  |  |  | 
12 | CC(=O)c1c(O)c(C)c(O)c2c1OC1=CC(=O)/C(=C(/C)NCCC(=O)O)C(=O)[C@]12C | 1 | 400 | 400 |  |  |  | 
13 | CC(=O)c1c(O)c(C)c(O)c2c1OC1=CC(=O)/C(=C(/C)Nc3ccc(F)cc3)C(=O)[C@@]12C | 8.8 | 208 | 23.6 |  |  |  | 
14 | CC(=O)c1c(O)c(C)c(O)c2c1OC1=CC(=O)/C(=C(/C)Nc3ccc(F)cc3)C(=O)[C@]12C | 3.9 | 350 | 90.4 |  |  |  | 
15 | CC(=O)c1c(O)c(C)c(O)c2c1OC1=CC(=O)/C(=C(/C)Nc3ccc(Cl)cc3)C(=O)[C@@]12C | 6.9 | 172 | 25.1 |  |  |  | 
16 | CC(=O)c1c(O)c(C)c(O)c2c1OC1=CC(=O)/C(=C(/C)Nc3ccc(Cl)cc3)C(=O)[C@]12C | 11.7 | 153 | 13.1 |  |  |  | 
17 | CC(=O)c1c(O)c(C)c(O)c2c1OC1=CC(=O)/C(=C(/C)Nc3ccc(Br)cc3)C(=O)[C@@]12C | 9.6 | 193 | 20.2 |  |  |  | 
18 | CC(=O)c1c(O)c(C)c(O)c2c1OC1=CC(=O)/C(=C(/C)Nc3ccc(Br)cc3)C(=O)[C@]12C | 5.1 | 154 | 30.4 |  |  |  | 
19 | CC(=O)c1c(O)c(C)c(O)c2c1OC1=CC(=O)/C(=C(/C)Nc3cccc(F)c3)C(=O)[C@@]12C | 4.8 | 61.3 | 12.7 |  |  |  | 
20 | CC(=O)c1c(O)c(C)c(O)c2c1OC1=CC(=O)/C(=C(/C)Nc3cccc(F)c3)C(=O)[C@]12C | 8.8 | 35.3 | 4 |  |  |  | 
21 | CC(=O)c1c(O)c(C)c(O)c2c1OC1=CC(=O)/C(=C(/C)Nc3cccc(Br)c3)C(=O)[C@@]12C | 3.2 | 33.6 | 10.4 |  |  |  | 
22 | CC(=O)c1c(O)c(C)c(O)c2c1OC1=CC(=O)/C(=C(/C)Nc3cccc(Br)c3)C(=O)[C@]12C | 10 | 97.8 | 9.8 |  |  |  | 
23 | CC(=O)C1=C(O)C=C2O[C@]34O[C@@]3(C(C)=O)C(=O)C(C)=C(O)[C@]4(O)[C@@]2(C)C1=O | 37.3 | 190 | 5.1 |  |  |  | 
24 | CC(=O)C1=C(O)C=C2O[C@]34O[C@@]3(C(C)=O)C(=O)C(C)=C(O)[C@]4(O)[C@]2(C)C1=O | 8 | 221 | 27.7 |  |  |  | 
25 | CC(=O)C1=C(O)C=C2Oc3c(C(C)=O)c(O)c(C)c(O)c3[C@@]2(C)C1=O [(+)-USNIC ACID] | 5.9 | 305 |  | 51.7 | 12.8 | 3 | 4.7
26 | CC(=O)C1=C(O)C=C2Oc3c(C(C)=O)c(O)c(C)c(O)c3[C@]2(C)C1=O [(-)-USNIC ACID] | 14.4 | 209 | 14.5 |  |  |  | 
27 | NC(=O)c1ncn([C@@H]2O[C@H](CO)[C@@H](O)[C@H]2O)n1 [RIBAVIRIN] | > 81 | > 2000 | 24.6 |  |  |  | 
28 | CC(N)C12CC3CC(CC(C3)C1)C2 (configuration not stated) [RIMANTADINE] | 5 | 284 | 56.9 |  |  |  | 
